Experimental data published in article PMC8693849 (RSC Advances, 2021).
≈ marks a conversion by molar mass, not a printed value.

What was measured:
[1] = system: K. pneumoniae (MDR clinical isolate); assay: Zone of inhibition against MDR clinical isolate; format: cell-based; settings: for Diameter of zone inhibition: MDR K. pneumoniae clinical isolate, 15 μg mL^−1; for zone of inhibition at 15 µg/mL: Klebsiella pneumoniae, read-out: Diameter of zone inhibition
[2] = system: P. phaseolicola (GSPB 2828); assay: Agar diffusion method, zone of inhibition; format: cell-based, Pseudomonas phaseolicola; settings: for zone of inhibition at 15 µg/mL / zone of inhibition at 10 µg/mL: Pseudomonas, 24 h, read-out: Diameter of zone inhibition
Outline: (§1)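 Bacterial strains were tested by agar diffusion on nutrient agar (peptone 5 and meat extract 3 g L⁻¹ in distilled water, pH 7.0, 2% agar, autoclaved 121 °C for 20 min). Each test compound (1 mg) was dissolved in 1 mL DMSO and made up to 10 mL with sterile water (100 μg mL⁻¹ stock). The solution was placed in the agar, and inhibition zones were measured after 24 h incubation. Values are the mean of triplicate readings.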

S. aureus (ATCC 25923) = assay: Agar diffusion method, zone of inhibition; format: cell-based, Staphylococcus aureus; settings: for Diameter of zone inhibition: S. aureus (ATCC 25923), average of triplicate; for zone of inhibition at 15 µg/mL / zone of inhibition at 10 µg/mL: Staphylococcus aureus, ATCC25923, 24 h, read-out: Diameter of zone inhibition
Outline: as §1

Gram-positive bacteria = assay: Agar diffusion method; format: cell-based, S. aureus (ATCC 25923) and S. pyogenes (ATCC 19615); settings: summary of Table 1
Outline: as §1

P. fluorescens (S 97) = assay: Agar diffusion method, zone of inhibition; format: cell-based, Pseudomonas fluorescens; settings: for Diameter of zone inhibition: P. fluorescens (S 97), average of triplicate; for zone of inhibition at 15 µg/mL / zone of inhibition at 10 µg/mL: Pseudomonas fluorescens, 24 h, read-out: Diameter of zone inhibition
Outline: as §1

[3] = system: MRSA1 (methicillin resistant S. aureus); assay: Zone of inhibition against MDR clinical isolate; format: cell-based; settings: for Diameter of zone inhibition: MRSA1 clinical isolate, 15 μg mL^−1; for zone of inhibition at 15 µg/mL: Staphylococcus aureus, read-out: Diameter of zone inhibition
C. albicans = assay: Agar diffusion method, zone of inhibition; format: cell-based, Candida albicans; settings: for Diameter of zone inhibition: C. albicans, average of triplicate; for zone of inhibition at 10 µg/mL / zone of inhibition at 15 µg/mL: Candida albicans, 24 h, read-out: Diameter of zone inhibition
Outline: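 For agar diffusion against C. albicans, each test compound (1 mg) was dissolved in 1 mL DMSO and diluted to 10 mL with sterile water (100 μg mL⁻¹ stock). The solution was placed in the agar, and the inhibition zone diameter was read after 24 h. Values are the average of triplicate readings.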

[4] = system: MRSA1 (methicillin resistant S. aureus); assay: Minimal inhibitory concentration; format: cell-based; settings: for SI (selectivity index, CC50/MIC): MRSA1 vs VERO cells; for Activity against methicillin resistant S. aureus: MDR clinical isolate
Outline: (§2)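 Broth microdilution against MDR clinical isolates: 80 μl Mueller–Hinton broth plus 20 μl tween 80 received 100 μl test compound, then two-fold serial dilution. Each well was inoculated with 100 μl of 0.5 McFarland suspension ([…]) and incubated covered at 35 ± 2 °C for 24 h. MIC is the lowest concentration inhibiting growth.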

VERO cells = assay: In vitro cytotoxicity, MTT assay; format: cell-based, African Green Monkey; settings: normal VERO cells, 72 h, Table 4
[5] = system: K. pneumoniae (MDR clinical isolate); assay: Minimal inhibitory concentration; format: cell-based; settings: for SI (selectivity index, CC50/MIC): K. pneumoniae vs VERO cells
Outline: as §2

Gram-negative bacteria = assay: Agar diffusion method; format: cell-based, P. phaseolicola (GSPB 2828) and P. fluorescens (S 97); settings: summary of Table 1
Outline: as §1

S. pyogenes (ATCC 19615) = assay: Agar diffusion method, zone of inhibition; format: cell-based, Streptococcus pyogenes; settings: for zone of inhibition at 10 µg/mL / zone of inhibition at 15 µg/mL: Streptococcus pyogenes, ATCC19615, 24 h, read-out: Diameter of zone inhibition
[6] = system: MRSA1 (methicillin resistant S. aureus); assay: Minimum bactericidal concentration; format: cell-based; settings: MRSA; >4 = bacteriostatic

Molecule	Activity against Gram-positive bacteria (Gram-positive bacteria)	MIC ([5]; K. pneumoniae, Table 4)	Activity against Gram-negative bacteria (Gram-negative bacteria)	zone of inhibition at 15 µg/mL [1]	zone of inhibition at 15 µg/mL [2]	zone of inhibition at 10 µg/mL (S. pyogenes (ATCC 19615))	zone of inhibition at 15 µg/mL (P. fluorescens (S 97))	zone of inhibition at 15 µg/mL [3]	zone of inhibition at 10 µg/mL (C. albicans)	zone of inhibition at 15 µg/mL (C. albicans)	zone of inhibition at 10 µg/mL [2]	zone of inhibition at 10 µg/mL (P. fluorescens (S 97))	SI (selectivity index, CC50/MIC) [4]	MIC ([4]; Staphylococcus aureus)	zone of inhibition at 10 µg/mL (S. aureus (ATCC 25923))	other results
2-(5-(4-Chlorophenyl)-6-cyano-2-(2-hydroxyphenyl)-7-imino-1,2-dihydro-[1,2,4]triazolo[1,5-a]pyrimidin-3(7H)-yl)-3-(1H-indol-3-yl)propanoic acid [Compound 8c]	active															Diameter of zone inhibition [1]: 12 mm; Diameter of zone inhibition ([2]; P. phaseolicola (GSPB 2828), 15 μg mL^−1, 24 h, average of triplicate): 24 mm; Diameter of zone inhibition (S. aureus (ATCC 25923); 15 μg mL^−1, 24 h): 30 mm; Diameter of zone inhibition (P. fluorescens (S 97); 10 μg mL^−1, 24 h): 13 mm; Diameter of zone inhibition (P. fluorescens (S 97); 15 μg mL^−1, 24 h): 23 mm; Diameter of zone inhibition [3]: 28 mm; Diameter of zone inhibition (C. albicans; 10 μg mL^−1, 24 h): 8 mm; Diameter of zone inhibition (C. albicans; 15 μg mL^−1, 24 h): 11 mm; MIC ([4]; MRSA1 clinical isolate, Table 2): 50 µg/mL
2-(5-(4-Chlorophenyl)-6-cyano-2-(2-hydroxyphenyl)-7-imino-2-methyl-1,2-dihydro-[1,2,4]triazolo[1,5-a]pyrimidin-3(7H)-yl)propanoic acid [Compound 8b]		25 µg/mL	active													Diameter of zone inhibition [1]: 27 mm; CC50 (VERO cells): 125 µg/mL; MIC ([5]; MDR K. pneumoniae clinical isolate, Table 2): 25 µg/mL; Diameter of zone inhibition (S. aureus (ATCC 25923); 10 μg mL^−1, 24 h): 12 mm; Diameter of zone inhibition (S. aureus (ATCC 25923); 15 μg mL^−1, 24 h): 22 mm; Diameter of zone inhibition (S. pyogenes (ATCC 19615); S. pyogenes (ATCC 19615), 15 μg mL^−1, 24 h, average of triplicate): 26 mm; Diameter of zone inhibition [3]: 8 mm; Diameter of zone inhibition (C. albicans; 10 μg mL^−1, 24 h): 8 mm; Diameter of zone inhibition (C. albicans; 15 μg mL^−1, 24 h): 10 mm
CC(C(=O)O)N1c2nc(-c3ccc(Cl)cc3)c(C#N)c(=O)n2NC1c1ccccc1O (centres unmarked) [Compound 9a, 2-(5-(4-Chlorophenyl)-6-cyano-2-(2-hydroxyphenyl)-7-oxo-1,2-dihydro-[1,2,4]triazolo[1,5-a]pyrimidin-3(7H)-yl)propanoic acid]		25 µg/mL (≈ 57.1 µM)	active	27 mm	30 mm	12 mm	30 mm	5 mm	6 mm	9 mm						SI (selectivity index, CC50/MIC) [5]: 20; zone of inhibition at 15 µg/mL (S. aureus (ATCC 25923)): 26 mm; zone of inhibition at 15 µg/mL (S. pyogenes (ATCC 19615)): 27 mm
N#Cc1c(-c2ccc(Cl)cc2)nc2n(c1=O)NC(c1ccccc1O)N2C(Cc1c[nH]c2ccccc12)C(=O)O (centres unmarked) [Compound 9c, 2-(5-(4-Chlorophenyl)-6-cyano-2-(2-hydroxyphenyl)-7-oxo-1,2-dihydro-[1,2,4]triazolo[1,5-a]pyrimidin-3(7H)-yl)-3-(1H-indol-3-yl)propanoic acid]	active			13 mm	22 mm	19 mm	20 mm	27 mm	9 mm	11 mm	10 mm	11 mm	10	25 µg/mL (≈ 45.2 µM)		MIC ([4]; MRSA1, Table 4): 25 µg/mL (≈ 45.2 µM)
CC(C(=O)O)N1c2nc(-c3ccc(Cl)cc3)c(C#N)c(=O)n2NC1(C)c1ccccc1O (centres unmarked) [Compound 9b, 2-(5-(4-Chlorophenyl)-6-cyano-2-(2-hydroxyphenyl)-2-methyl-7-oxo-1,2-dihydro-[1,2,4]triazolo[1,5-a]pyrimidin-3(7H)-yl)propanoic acid]		25 µg/mL (≈ 55.3 µM)	active	29 mm			28 mm	7 mm	6 mm	8 mm	19 mm				15 mm	SI (selectivity index, CC50/MIC) [5]: 10; zone of inhibition at 15 µg/mL (S. aureus (ATCC 25923)): 26 mm; zone of inhibition at 15 µg/mL (S. pyogenes (ATCC 19615)): 25 mm
CC1(c2ccccc2O)Nn2c(nc(-c3ccc(Cl)cc3)c(C#N)c2=O)N1C(Cc1c[nH]c2ccccc12)C(=O)O (centres unmarked) [Compound 9d, 2-(5-(4-Chlorophenyl)-6-cyano-2-(2-hydroxyphenyl)-2-methyl-7-oxo-1,2-dihydro-[1,2,4]triazolo[1,5-a]pyrimidin-3(7H)-yl)-3-(1H-indol-3-yl)propanoic acid]	active			11 mm		19 mm	23 mm	29 mm	7 mm	8 mm	10 mm	12 mm	40	12.5 µg/mL (≈ 22 µM)	20 mm	MIC index (MBC/MIC) [6]: > 4; Activity against methicillin resistant S. aureus ([4]; Table 2): remarkable activity; MIC ([4]; MRSA1, Table 3): 12.5 µg/mL (≈ 22 µM)
CC(=O)C1=C(C)N2NC(C)(c3ccccc3O)N(C(Cc3c[nH]c4ccccc34)C(=O)O)C2=NC1c1ccc(Cl)cc1 (centres unmarked) [Compound 2d, 2-(6-Acetyl-5-(4-chlorophenyl)-2-(2-hydroxyphenyl)-2,7-dimethyl-1,2-dihydro-[1,2,4]triazolo[1,5-a]pyrimidin-3(5H)-yl)-3-(1H-indol-3-yl)propanoic acid]	active			6 mm	22 mm	20 mm		28 mm	9 mm	12 mm	12 mm		20	25 µg/mL (≈ 42.8 µM)	20 mm	MIC ([4]; MRSA1, Table 4): 25 µg/mL (≈ 42.8 µM)
CCOC(=O)C1=C(C)N2NC(c3ccccc3O)N(C(Cc3c[nH]c4ccccc34)C(=O)O)C2=NC1c1ccc(Cl)cc1 (centres unmarked) [Compound 3c, 2-(5-(4-Chlorophenyl)-6-(ethoxycarbonyl)-2-(2-hydroxyphenyl)-7-methyl-1,2-dihydro-[1,2,4]triazolo[1,5-a]pyrimidin-3(5H)-yl)-3-(1H-indol-3-yl)propanoic acid]	active			9 mm			23 mm	24 mm	6 mm	7 mm	10 mm	8 mm	20	12.5 µg/mL (≈ 20.8 µM)		MIC index (MBC/MIC) [6]: > 4; Activity against methicillin resistant S. aureus ([4]; Table 2): remarkable activity; MIC ([4]; MRSA1, Table 3): 12.5 µg/mL (≈ 20.8 µM)
